ChEMBL document CHEMBL1142735, “Discovery of a new series of centrally active tricyclic isoxazoles combining serotonin (5-HT) reuptake inhibition with alpha2-adrenoceptor blocking activity” (J Med Chem, 2005)

Columns and labels:
Rattus norvegicus [1] = experiment: Effective dose concentration for antagonism ofpCA-Induced excitation was determined by subcutaneous administration; type: functional; details: sc
In short: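 Male Wistar rats (200-250 g), fasted overnight, given test compound or solvent sc before challenge. Loss of righting induced by medetomidine 0.10 mg/kg iv; reversal means no loss of righting. Excitation induced by pCA 5 mg/10 mL/kg sc and scored 0-3 over 15 min starting 45 min after pCA; inhibition means score <2.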

Rattus norvegicus [2] = experiment: Effective dose for PCA-induced 5-HT depletion was determined by subcutaneous administration; type: functional; details: sc
In short: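 Male Wiga Wistar rats (200 g, n=6 per condition) dosed sc or po (10 mL/kg). At 4 h, frontal cortex removed and extracted with perchloric acid/metabisulfite; 5-HT measured by HPLC-electrochemical detection against a standard curve with dihydroxybenzylamine internal standard. Effect scaled between pCA+vehicle and vehicle+vehicle controls; ED50 from sigmoidal fit.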

Rattus norvegicus [3] = experiment: Effective dose for antagonism ofpCA-Induced excitation was determined by oral administration; type: functional
In short: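 Oral pretreatment of overnight-fasted male Wistar rats (200-250 g), then medetomidine 0.10 mg/kg iv (reversal means no loss of righting) or pCA 5 mg/kg sc (excitation scored 0-3 over 15 min from 45 min after pCA; inhibition means score <2). Doses taken from a geometric series.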

[4] = target: 5-hydroxytryptamine receptor 2A (Homo sapiens, UniProt P28223); experiment: Inhibition of [125I]- R91150 binding to 5-hydroxytryptamine 2A receptor
In short: (§1)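 Radioligand competition binding on membranes from cell lines carrying the human target, incubated with the labelled ligand under optimized conditions. Separation by filtration, except α1A and D3, which used scintillation proximity assay.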

[5] = target: Norepinephrine transporter (Rattus norvegicus, UniProt Q9WTR4); experiment: Inhibition of [3H]-nisoxetine binding to Norepinephrine transporter from rat cortex
In short: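 Radioligand competition on rat cortex membranes, incubated under optimized conditions. Stopped by rapid filtration. Ki by Cheng-Prusoff.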

[6] = target: 5-hydroxytryptamine receptor 7 (Homo sapiens, UniProt P34969); experiment: Inhibition of [3H]5-HT binding to 5-hydroxytryptamine 7 receptor; in short: as §1
D(3) dopamine receptor = D(3) dopamine receptor (Homo sapiens, UniProt P35462); experiment: Inhibition of [125I]-iodosulpiride binding to Dopamine receptor D3
In short: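 Radioligand competition using membranes from a cell line transfected with human D3 receptor, incubated under optimized conditions. Bound ligand read by scintillation proximity assay rather than filtration. Ki by Cheng-Prusoff.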

[7] = target: Sodium-dependent dopamine transporter (Rattus norvegicus, UniProt P23977); experiment: Inhibition of [3H]WIN-35428 binding to Dopamine transporter of rat striatum; type: tissue-based
In short: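 Competition binding using rat striatum membranes incubated with the radioligand under optimized conditions, separated by filtration.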

[8] = target: T1, 5-hydroxytryptamine receptor 1A (Homo sapiens, UniProt P08908); experiment: Inhibition of [3H]8-OH-DPAT binding to 5-hydroxytryptamine 1A receptor; in short: as §1
T1 sequence (P08908 whole entry): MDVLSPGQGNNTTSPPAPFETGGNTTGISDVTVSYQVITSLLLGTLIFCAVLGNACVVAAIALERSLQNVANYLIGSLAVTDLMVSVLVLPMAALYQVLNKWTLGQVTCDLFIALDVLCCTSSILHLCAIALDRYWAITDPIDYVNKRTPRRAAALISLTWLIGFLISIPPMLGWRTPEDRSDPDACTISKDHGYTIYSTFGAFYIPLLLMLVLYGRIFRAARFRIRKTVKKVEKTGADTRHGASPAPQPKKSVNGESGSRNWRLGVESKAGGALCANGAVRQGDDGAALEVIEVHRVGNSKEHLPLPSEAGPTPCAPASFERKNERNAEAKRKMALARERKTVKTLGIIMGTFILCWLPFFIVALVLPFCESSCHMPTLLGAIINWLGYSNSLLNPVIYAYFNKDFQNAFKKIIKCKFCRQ

[9] = target: T2, 5-hydroxytryptamine receptor 2C (Homo sapiens, UniProt P28335); experiment: Inhibition of [3H]- mesulergine binding to 5-hydroxytryptamine 2C receptor; in short: as §1
T2 sequence (P28335 whole entry): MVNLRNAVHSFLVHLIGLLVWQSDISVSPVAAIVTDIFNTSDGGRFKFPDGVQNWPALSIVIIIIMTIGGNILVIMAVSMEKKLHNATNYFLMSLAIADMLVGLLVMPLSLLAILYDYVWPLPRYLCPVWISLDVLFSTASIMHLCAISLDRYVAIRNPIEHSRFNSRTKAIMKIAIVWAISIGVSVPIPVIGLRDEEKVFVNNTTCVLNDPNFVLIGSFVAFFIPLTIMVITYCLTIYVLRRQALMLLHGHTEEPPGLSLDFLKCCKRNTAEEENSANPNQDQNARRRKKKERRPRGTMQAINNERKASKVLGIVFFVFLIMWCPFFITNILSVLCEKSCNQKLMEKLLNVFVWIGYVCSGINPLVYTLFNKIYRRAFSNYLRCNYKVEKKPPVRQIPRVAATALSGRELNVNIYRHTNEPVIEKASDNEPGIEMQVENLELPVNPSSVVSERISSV

D(2) dopamine receptor = D(2) dopamine receptor (Homo sapiens, UniProt P14416); experiment: Inhibition of [3H]spiperone binding to Dopamine receptor D2; in short: as §1
D(4) dopamine receptor = target: T3, D(4) dopamine receptor (Homo sapiens, UniProt P21917); experiment: Inhibition of [3H]spiperone binding to Dopamine receptor D4; in short: as §1
T3 sequence (P21917 whole entry): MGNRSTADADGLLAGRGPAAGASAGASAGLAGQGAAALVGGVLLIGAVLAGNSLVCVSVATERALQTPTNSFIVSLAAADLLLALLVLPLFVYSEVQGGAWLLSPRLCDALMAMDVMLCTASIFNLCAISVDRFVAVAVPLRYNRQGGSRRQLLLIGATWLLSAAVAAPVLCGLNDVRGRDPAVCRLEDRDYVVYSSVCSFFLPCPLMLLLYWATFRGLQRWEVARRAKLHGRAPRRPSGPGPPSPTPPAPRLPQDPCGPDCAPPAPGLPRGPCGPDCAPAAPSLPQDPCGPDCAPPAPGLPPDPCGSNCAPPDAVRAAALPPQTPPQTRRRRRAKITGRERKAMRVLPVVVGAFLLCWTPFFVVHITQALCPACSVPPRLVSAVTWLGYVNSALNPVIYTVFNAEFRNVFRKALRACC

Histamine H1 receptor = Histamine H1 receptor (Homo sapiens, UniProt P35367); experiment: Inhibition of [3H]pyrilamine binding to Histamine H1 receptor
In short: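 Radioligand competition on membranes from a cell line transfected with the human target, incubated under optimized conditions. Stopped by rapid filtration. Ki by Cheng-Prusoff.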

Chain of 5-hydroxytryptamine receptor 2A (P28223 whole entry): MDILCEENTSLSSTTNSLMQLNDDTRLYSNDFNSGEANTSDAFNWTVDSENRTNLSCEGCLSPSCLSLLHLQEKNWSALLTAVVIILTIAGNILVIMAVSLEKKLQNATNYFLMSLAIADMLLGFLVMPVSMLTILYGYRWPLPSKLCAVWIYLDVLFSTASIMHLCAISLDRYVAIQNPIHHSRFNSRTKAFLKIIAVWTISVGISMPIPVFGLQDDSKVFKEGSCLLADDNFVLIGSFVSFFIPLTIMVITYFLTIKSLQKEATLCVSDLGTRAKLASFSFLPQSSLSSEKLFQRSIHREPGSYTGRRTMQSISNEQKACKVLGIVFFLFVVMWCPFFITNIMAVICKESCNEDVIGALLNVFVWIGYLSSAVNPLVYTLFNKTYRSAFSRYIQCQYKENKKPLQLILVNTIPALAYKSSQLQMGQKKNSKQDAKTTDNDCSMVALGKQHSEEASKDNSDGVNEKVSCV
Chain of 5-hydroxytryptamine receptor 7 (P34969 whole entry): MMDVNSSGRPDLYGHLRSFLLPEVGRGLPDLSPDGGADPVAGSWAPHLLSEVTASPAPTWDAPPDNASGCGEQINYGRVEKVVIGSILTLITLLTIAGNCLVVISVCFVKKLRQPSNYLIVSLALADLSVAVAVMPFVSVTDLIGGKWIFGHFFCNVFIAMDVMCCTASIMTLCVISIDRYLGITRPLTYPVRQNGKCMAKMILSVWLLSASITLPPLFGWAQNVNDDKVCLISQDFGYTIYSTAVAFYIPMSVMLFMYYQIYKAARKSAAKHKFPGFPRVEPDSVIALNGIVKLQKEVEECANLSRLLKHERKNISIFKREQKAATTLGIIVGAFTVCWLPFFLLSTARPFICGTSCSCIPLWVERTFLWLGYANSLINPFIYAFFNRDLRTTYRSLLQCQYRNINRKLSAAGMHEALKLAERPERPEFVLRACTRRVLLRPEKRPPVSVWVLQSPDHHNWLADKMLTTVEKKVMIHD
Chain of Norepinephrine transporter (Q9WTR4 whole entry): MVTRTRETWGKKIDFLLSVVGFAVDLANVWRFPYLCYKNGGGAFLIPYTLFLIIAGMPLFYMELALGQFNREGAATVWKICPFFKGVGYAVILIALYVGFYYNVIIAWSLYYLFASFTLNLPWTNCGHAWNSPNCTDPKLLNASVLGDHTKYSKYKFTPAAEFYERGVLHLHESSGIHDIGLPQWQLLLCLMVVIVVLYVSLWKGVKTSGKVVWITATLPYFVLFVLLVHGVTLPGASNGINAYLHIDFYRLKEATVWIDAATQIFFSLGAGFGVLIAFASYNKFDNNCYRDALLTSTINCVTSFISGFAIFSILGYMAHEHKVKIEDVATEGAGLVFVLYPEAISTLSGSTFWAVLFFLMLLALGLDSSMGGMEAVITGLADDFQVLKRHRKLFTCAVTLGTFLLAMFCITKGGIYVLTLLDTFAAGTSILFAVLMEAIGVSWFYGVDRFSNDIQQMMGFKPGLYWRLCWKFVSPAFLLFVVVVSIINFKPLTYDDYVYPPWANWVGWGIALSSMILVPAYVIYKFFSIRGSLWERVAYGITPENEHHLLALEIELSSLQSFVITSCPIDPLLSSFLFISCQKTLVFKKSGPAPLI
Chain of D(3) dopamine receptor (P35462 whole entry): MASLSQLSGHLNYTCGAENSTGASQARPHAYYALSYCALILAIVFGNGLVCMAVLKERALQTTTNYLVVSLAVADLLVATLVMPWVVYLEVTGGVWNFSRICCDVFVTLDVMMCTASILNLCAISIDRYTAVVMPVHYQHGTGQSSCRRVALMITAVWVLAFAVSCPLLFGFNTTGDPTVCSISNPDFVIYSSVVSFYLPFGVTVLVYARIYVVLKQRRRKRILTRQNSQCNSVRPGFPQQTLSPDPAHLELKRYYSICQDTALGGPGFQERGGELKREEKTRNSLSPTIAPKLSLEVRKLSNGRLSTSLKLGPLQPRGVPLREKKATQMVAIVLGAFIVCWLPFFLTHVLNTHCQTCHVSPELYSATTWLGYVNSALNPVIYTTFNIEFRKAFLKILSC
Chain of D(2) dopamine receptor (P14416 whole entry): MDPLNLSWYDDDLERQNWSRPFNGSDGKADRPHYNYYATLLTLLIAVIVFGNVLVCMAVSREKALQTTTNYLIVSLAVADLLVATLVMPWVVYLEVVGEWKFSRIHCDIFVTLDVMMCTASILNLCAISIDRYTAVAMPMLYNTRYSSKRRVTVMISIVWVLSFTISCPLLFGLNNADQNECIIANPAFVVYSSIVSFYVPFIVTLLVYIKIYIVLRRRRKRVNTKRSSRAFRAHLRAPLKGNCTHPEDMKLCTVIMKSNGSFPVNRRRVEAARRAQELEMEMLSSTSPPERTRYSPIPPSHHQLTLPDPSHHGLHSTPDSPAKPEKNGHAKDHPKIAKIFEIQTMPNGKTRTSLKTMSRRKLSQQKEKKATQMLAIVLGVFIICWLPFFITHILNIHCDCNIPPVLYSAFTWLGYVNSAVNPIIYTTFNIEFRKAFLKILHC
Chain of Histamine H1 receptor (P35367 whole entry): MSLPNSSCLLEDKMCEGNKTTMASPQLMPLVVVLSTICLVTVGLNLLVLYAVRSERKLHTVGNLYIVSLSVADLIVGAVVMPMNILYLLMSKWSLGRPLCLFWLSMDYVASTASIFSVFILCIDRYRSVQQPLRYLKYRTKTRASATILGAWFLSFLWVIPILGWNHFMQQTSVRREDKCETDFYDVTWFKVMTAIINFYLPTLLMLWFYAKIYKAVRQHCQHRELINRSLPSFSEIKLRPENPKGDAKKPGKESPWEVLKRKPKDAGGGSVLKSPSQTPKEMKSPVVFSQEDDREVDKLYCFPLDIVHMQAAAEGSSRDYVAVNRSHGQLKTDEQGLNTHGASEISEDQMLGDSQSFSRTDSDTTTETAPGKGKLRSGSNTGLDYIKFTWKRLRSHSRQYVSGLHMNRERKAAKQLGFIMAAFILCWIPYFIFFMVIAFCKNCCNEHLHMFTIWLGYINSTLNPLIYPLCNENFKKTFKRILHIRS
Chain of Sodium-dependent dopamine transporter (P23977 whole entry): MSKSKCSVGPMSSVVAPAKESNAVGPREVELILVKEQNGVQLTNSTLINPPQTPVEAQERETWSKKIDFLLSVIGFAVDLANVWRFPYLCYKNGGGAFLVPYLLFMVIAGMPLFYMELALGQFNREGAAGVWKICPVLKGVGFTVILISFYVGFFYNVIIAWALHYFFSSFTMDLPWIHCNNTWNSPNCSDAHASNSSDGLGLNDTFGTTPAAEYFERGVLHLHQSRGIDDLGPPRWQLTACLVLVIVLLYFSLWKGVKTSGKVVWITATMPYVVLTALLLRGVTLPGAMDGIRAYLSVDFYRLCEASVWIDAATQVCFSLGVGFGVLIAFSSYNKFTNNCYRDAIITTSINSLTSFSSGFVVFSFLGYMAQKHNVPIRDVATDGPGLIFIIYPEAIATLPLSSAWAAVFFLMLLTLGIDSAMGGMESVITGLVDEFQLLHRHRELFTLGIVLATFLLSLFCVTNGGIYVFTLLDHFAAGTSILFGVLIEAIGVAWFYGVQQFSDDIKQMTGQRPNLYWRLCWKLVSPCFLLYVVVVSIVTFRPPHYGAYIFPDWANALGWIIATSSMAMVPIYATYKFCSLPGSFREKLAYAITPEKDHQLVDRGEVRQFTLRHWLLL

Ki [4] [nM] | Ki [5] [nM] | Ki [6] [nM] | Ki (D(3) dopamine receptor) [nM] | Ki [7] [nM] | Ki [8] [nM] | Ki [9] [nM] | Ki (D(2) dopamine receptor) [nM] | Ki (D(4) dopamine receptor) [nM] | Ki (Histamine H1 receptor) [nM] | Compound | ED50 (Rattus norvegicus [1]) [mg/kg] | ED50 (Rattus norvegicus [2]) [mg/kg] | ED50 (Rattus norvegicus [3]) [mg/kg]
> 1000 | 132 | > 1000 | 270 | 515 | > 1000 | > 1000 | 959 | > 1000 | > 1000 | COc1cc2c(cc1OC)C1=NO[C@@H](CN3CCN(C/C=C/c4ccccc4)CC3)[C@@H]1CO2 | 0.39 | 0.17 | 5
> 1000 | 220 | > 1000 | 611 | 368 | > 1000 | > 1000 | > 1000 | > 1000 | > 1000 | COc1cc2c(cc1OC)C1=NO[C@@H](CN3CCN(C/C=C(\C)c4ccccc4)CC3)[C@@H]1CO2 | 0.5 | 0.24 | ≥ 2.5
> 1000 | 177 | > 1000 | 433 | > 1000 | 475 | > 1000 | 230 | > 1000 | 113 | COc1cc2c(cc1OC)C1=NO[C@@H](CN3CCN(C/C(C)=C/c4ccccc4)CC3)[C@@H]1CO2 |  | 0.33 | 
> 1000 | 33 | > 1000 | 107 | 246 | > 1000 | > 1000 | > 1000 | > 1000 | 460 | COc1cc2c(cc1OC)C1=NO[C@@H](CN3CCN(Cc4ccc5ccccc5c4)CC3)[C@@H]1CO2 | 0.08 | 0.25 | 5
